Experimental data reported in ChEMBL document CHEMBL4715736, “Identification of anticancer agents based on the thieno[2,3-b]pyridine and 1H-pyrazole molecular scaffolds” (2016).

Columns and labels:
Assay type in all cases: functional
UACC-257 [1] = experiment: Growth inhibition of human UACC-257 cells incubated for 48 hrs by sulforhodamine B assay
Procedure, shortened: (§1)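 NCI DTP 60-line human tumour panel. Dose-response curves were run only for ligands active in the initial 10 µM screen. GI50 (concentration giving 50% of maximal inhibition of proliferation) and TGI (concentration giving total growth inhibition) were derived from these curves.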

SK-MEL-2 = experiment: Growth inhibition of human SK-MEL-2 cells assessed as cell growth at 0.01 uM incubated for 48 hrs by sulforhodamine B assay relative to control; details: read-out: Activity
MOLT-4 [2] = experiment: Growth inhibition of human MOLT-4 cells assessed as cell growth at 100 uM incubated for 48 hrs by sulforhodamine B assay relative to control; details: read-out: Activity
RXF 393 = experiment: Growth inhibition of human RXF 393 cells assessed as cell growth at 1 uM incubated for 48 hrs by sulforhodamine B assay relative to control; details: read-out: Activity
OVCAR-4 [3] = experiment: Growth inhibition of human OVCAR-4 cells assessed as cell growth at 100 uM incubated for 48 hrs by sulforhodamine B assay relative to control; details: read-out: Activity
SN12C [4] = experiment: Growth inhibition of human SN12C cells incubated for 48 hrs by sulforhodamine B assay; details: for CC50: read-out: LC50 (the source's name); procedure, shortened: as §1
MDA-MB-435 = experiment: Growth inhibition of human MDA-MB-435 cells assessed as cell growth at 0.1 uM incubated for 48 hrs by sulforhodamine B assay relative to control; details: read-out: Activity
TK-10 = experiment: Growth inhibition of human TK-10 cells assessed as cell growth at 100 uM incubated for 48 hrs by sulforhodamine B assay relative to control; details: read-out: Activity
IGROV-1 = experiment: Growth inhibition of human IGROV-1 cells incubated for 48 hrs by sulforhodamine B assay
Procedure, shortened: (§2)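 NCI60 panel at the NCI Developmental Therapeutics Program. Only compounds active in the 10 µM screen went to dose-response testing. GI50, the concentration giving 50% of maximal inhibition of proliferation, and TGI, the concentration giving total growth inhibition, were derived from the dose-response curves.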

Malme-3M = experiment: Growth inhibition of human Malme-3M cells incubated for 48 hrs by sulforhodamine B assay; procedure, shortened: as §2
NCI-H460 [5] = experiment: Growth inhibition of human NCI-H460 cells assessed as cell growth at 0.1 uM incubated for 48 hrs by sulforhodamine B assay relative to control; details: read-out: Activity
T47D = experiment: Growth inhibition of human T47D cells incubated for 48 hrs by sulforhodamine B assay; details: for CC50: read-out: LC50 (the source's name); procedure, shortened: as §1
HCT-15 [6] = experiment: Growth inhibition of human HCT-15 cells assessed as cell growth at 0.01 uM incubated for 48 hrs by sulforhodamine B assay relative to control; details: read-out: Activity
Hs-578T = experiment: Growth inhibition of human Hs-578T cells assessed as cell growth at 0.1 uM incubated for 48 hrs by sulforhodamine B assay relative to control; details: read-out: Activity
HCT-15 [7] = experiment: Growth inhibition of human HCT-15 cells assessed as cell growth at 1 uM incubated for 48 hrs by sulforhodamine B assay relative to control; details: read-out: Activity
DU-145 = experiment: Growth inhibition of human DU-145 cells assessed as cell growth at 0.1 uM incubated for 48 hrs by sulforhodamine B assay relative to control; details: read-out: Activity
Procedure, shortened: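 NCI Developmental Therapeutics Program NCI60 panel. Compounds that were active in the 10 µM one-dose screen went on to dose–response testing. Growth at each concentration is expressed relative to untreated control (100%). GI50 (concentration giving 50% of maximal inhibition of proliferation) and TGI (concentration giving total growth inhibition) were derived from the curves.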

NCI-H460 [8] = experiment: Growth inhibition of human NCI-H460 cells assessed as cell growth at 0.01 uM incubated for 48 hrs by sulforhodamine B assay relative to control; details: read-out: Activity
K562 = experiment: Growth inhibition of human K562 cells assessed as cell growth at 100 uM incubated for 48 hrs by sulforhodamine B assay relative to control; details: read-out: Activity
NCI-H522 = experiment: Growth inhibition of human NCI-H522 cells assessed as cell growth at 100 uM incubated for 48 hrs by sulforhodamine B assay relative to control; details: read-out: Activity
SF-295 = experiment: Growth inhibition of human SF-295 cells assessed as cell growth at 1 uM incubated for 48 hrs by sulforhodamine B assay relative to control; details: read-out: Activity
MDA-MB-231 = experiment: Growth inhibition of human MDA-MB-231 cells assessed as cell growth at 100 uM incubated for 48 hrs by sulforhodamine B assay relative to control; details: read-out: Activity
OVCAR-5 = experiment: Growth inhibition of human OVCAR-5 cells assessed as cell growth at 0.1 uM incubated for 48 hrs by sulforhodamine B assay relative to control; details: read-out: Activity
MOLT-4 [9] = experiment: Growth inhibition of human MOLT-4 cells assessed as cell growth at 0.1 uM incubated for 48 hrs by sulforhodamine B assay relative to control; details: read-out: Activity
SN12C [10] = experiment: Growth inhibition of human SN12C cells assessed as cell growth at 1 uM incubated for 48 hrs by sulforhodamine B assay relative to control; details: read-out: Activity
HT-29 = experiment: Growth inhibition of human HT-29 cells incubated for 48 hrs by sulforhodamine B assay; procedure, shortened: as §2
KM12 = experiment: Growth inhibition of human KM12 cells assessed as cell growth at 100 uM incubated for 48 hrs by sulforhodamine B assay relative to control; details: read-out: Activity
HOP-62 = experiment: Growth inhibition of human HOP-62 cells assessed as cell growth at 0.1 uM incubated for 48 hrs by sulforhodamine B assay relative to control; details: read-out: Activity
SK-MEL-5 = experiment: Growth inhibition of human SK-MEL-5 cells assessed as cell growth at 0.01 uM incubated for 48 hrs by sulforhodamine B assay relative to control; details: read-out: Activity
ACHN = experiment: Growth inhibition of human ACHN cells assessed as cell growth at 100 uM incubated for 48 hrs by sulforhodamine B assay relative to control; details: read-out: Activity
UACC-257 [11] = experiment: Growth inhibition of human UACC-257 cells assessed as cell growth at 0.1 uM incubated for 48 hrs by sulforhodamine B assay relative to control; details: read-out: Activity
OVCAR-3 = experiment: Growth inhibition of human OVCAR-3 cells assessed as cell growth at 100 uM incubated for 48 hrs by sulforhodamine B assay relative to control; details: read-out: Activity
OVCAR-4 [12] = experiment: Growth inhibition of human OVCAR-4 cells assessed as cell growth at 0.01 uM incubated for 48 hrs by sulforhodamine B assay relative to control; details: read-out: Activity
OVCAR-8 = experiment: Growth inhibition of human OVCAR-8 cells assessed as cell growth at 0.01 uM incubated for 48 hrs by sulforhodamine B assay relative to control; details: read-out: Activity
SR [13] = experiment: Growth inhibition of human SR cells assessed as cell growth at 0.01 uM incubated for 48 hrs by sulforhodamine B assay relative to control; details: read-out: Activity
SR [14] = experiment: Growth inhibition of human SR cells assessed as cell growth at 1 uM incubated for 48 hrs by sulforhodamine B assay relative to control; details: read-out: Activity

## Cc1cccc(NC(=O)c2sc3nc4c(cc3c2N)C(=O)CCC4)c1
UACC-257 [1]
  GI50: ≥ 0.148 µM
  LC50 (concentration killing 50% of cells): > 100 µM
  TGI: > 100 µM
SK-MEL-2
  growth at 0.01 µM: 101%
MOLT-4 [2]
  growth at 100 µM: 6%
RXF 393
  growth at 1 µM: -16%
OVCAR-4 [3]
  growth at 100 µM: -56%
SN12C [4]
  GI50: 0.695 µM
  TGI: ≥ 100 µM
  CC50: > 100 µM
MDA-MB-435
  growth at 0.1 µM: 4%
TK-10
  growth at 100 µM: -23%
IGROV-1
  GI50: 0.662 µM
  LC50: > 100 µM
  TGI: ≥ 100 µM
Malme-3M
  LC50: > 100 µM
  TGI: ≥ 100 µM
NCI-H460 [5]
  growth at 0.1 µM: 83%
T47D
  TGI: > 100 µM
  CC50: > 100 µM
HCT-15 [6]
  growth at 0.01 µM: 88%
Hs-578T
  growth at 0.1 µM: 76%
HCT-15 [7]
  growth at 1 µM: 24%
DU-145
  growth at 0.1 µM: 89%
NCI-H460 [8]
  growth at 0.01 µM: 104%
K562
  growth at 100 µM: 17%
NCI-H522
  growth at 100 µM: -27%
SF-295
  growth at 1 µM: 9%
MDA-MB-231
  growth at 100 µM: 21%
OVCAR-5
  growth at 0.1 µM: 86%
MOLT-4 [9]
  growth at 0.1 µM: 95%
SN12C [10]
  growth at 1 µM: 42%
HT-29
  GI50: 0.199 µM
  LC50: ≥ 100 µM
  TGI: ≥ 100 µM
KM12
  growth at 100 µM: -58%
HOP-62
  growth at 0.1 µM: 69%
SK-MEL-5
  growth at 0.01 µM: 97%
ACHN
  growth at 100 µM: -21%
UACC-257 [11]
  growth at 0.1 µM: 58%
OVCAR-3
  growth at 100 µM: -23%
OVCAR-4 [12]
  growth at 0.01 µM: 90%
OVCAR-8
  growth at 0.01 µM: 100%

## CCc1cccc(C)c1NC(=O)c1sc2nc3c(cc2c1N)C(=O)CCC3
SR [13]
  growth at 0.01 µM: 96%
UACC-257 [1]
  GI50: 0.185 µM
  LC50 (concentration killing 50% of cells): > 100 µM
  TGI: 62.3 µM
MOLT-4 [2]
  growth at 100 µM: -9%
RXF 393
  growth at 1 µM: -12%
OVCAR-4 [3]
  growth at 100 µM: 10%
SN12C [4]
  GI50: 0.0104 µM
  TGI: > 100 µM
  CC50: > 100 µM
MDA-MB-435
  growth at 0.1 µM: 71%
IGROV-1
  GI50: 0.111 µM
  LC50: > 100 µM
  TGI: > 100 µM
Malme-3M
  LC50: > 100 µM
  TGI: 97.2 µM
NCI-H460 [5]
  growth at 0.1 µM: 100%
T47D
  GI50: 0.517 µM
  TGI: ≥ 100 µM
  CC50: > 100 µM
HCT-15 [6]
  growth at 0.01 µM: 93%
Hs-578T
  growth at 0.1 µM: 90%
HCT-15 [7]
  growth at 1 µM: 29%
DU-145
  growth at 0.1 µM: 102%
NCI-H460 [8]
  growth at 0.01 µM: 101%
K562
  growth at 100 µM: -52%
SR [14]
  growth at 1 µM: 17%
SF-295
  growth at 1 µM: 5%
MDA-MB-231
  growth at 100 µM: 24%
OVCAR-5
  growth at 0.1 µM: 88%
MOLT-4 [9]
  growth at 0.1 µM: 102%
SN12C [10]
  growth at 1 µM: 45%
KM12
  growth at 100 µM: 4%
HOP-62
  growth at 0.1 µM: 92%
SK-MEL-5
  growth at 0.01 µM: 92%
ACHN
  growth at 100 µM: 5%
UACC-257 [11]
  growth at 0.1 µM: 82%
OVCAR-3
  growth at 100 µM: -50%
OVCAR-4 [12]
  growth at 0.01 µM: 89%
OVCAR-8
  growth at 0.01 µM: 99%
